Laboratory results from ChEMBL document CHEMBL1155281, “Synthesis, spectroscopic characterization and antibacterial activity of new cobalt(II) complexes of unsymmetrical tetradentate (OSN2) Schiff base ligands” (2009).
≈ marks a conversion by molar mass, not a printed value.

Key:
Streptococcus pyogenes [1] = assay: Antibacterial activity against Streptococcus pyogenes RITCC 1940 at 10 ug after overnight incubation by agar well diffusion method; assay type: functional, organism-based
Outline: (§1)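 Bacteria were enriched in 1 ml Mueller–Hinton broth at 37 °C for 12 h, then cultured on Mueller–Hinton agar. Wells were cut with a 6 mm cork borer and filled with test solution, with gentamicine as the standard antibiotic. Plates were incubated overnight at 37 °C and inhibition-zone diameters were measured. Values are the average of triplicates. A methanol-only blank was included.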

Bacillus anthracis [2] = assay: Antibacterial activity against Bacillus anthracis RITCC 1036 at 10 ug after overnight incubation by agar well diffusion method; assay type: functional, organism-based
Klebsiella pneumoniae [3] = assay: Antibacterial activity against Klebsiella pneumoniae RITCC 1249 at 10 ug after overnight incubation by agar well diffusion method; assay type: functional, organism-based; outline: as §1
Streptococcus pyogenes [4] = assay: Antibacterial activity against Streptococcus pyogenes RITCC 1940 at 100 ul after overnight incubation by agar well diffusion method; assay type: functional
Outline: (§2)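 Agar well diffusion. Inoculum came from a 12 h, 37 °C enrichment culture in 1 ml Mueller–Hinton broth and was spread on Mueller–Hinton agar. Wells cut with a 6 mm cork borer and filled with 100 µL of compound solution; methanol blank. Incubated overnight at 37 °C, then inhibition zone diameter measured. Triplicate, averaged.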

Streptococcus agalactiae [5] = assay: Antibacterial activity against Streptococcus agalactiae RITCC 1913 at 100 ul after overnight incubation by agar well diffusion method; assay type: functional; outline: as §2
Staphylococcus aureus [6] = assay: Antibacterial activity against Staphylococcus aureus RITCC 1885 at 100 ul after overnight incubation by agar well diffusion method; assay type: functional; outline: as §2
Bacillus anthracis [7] = assay: Antibacterial activity against Bacillus anthracis RITCC 1036 at 100 ul after overnight incubation by agar well diffusion method; assay type: functional
Klebsiella pneumoniae [8] = assay: Antibacterial activity against Klebsiella pneumoniae RITCC 1249 at 100 ul after overnight incubation by agar well diffusion method; assay type: functional; outline: as §2
Pseudomonas aeruginosa [9] = assay: Antibacterial activity against Pseudomonas aeruginosa RITCC 1547 at 100 ul after overnight incubation by agar well diffusion method; assay type: functional; outline: as §2
Streptococcus pyogenes [10] = assay: Antibacterial activity against Streptococcus pyogenes RITCC 1940 after 24 hrs by macrodilution broth susceptibility assay; assay type: functional; details: RITCC 1940, 24 h
Outline: (§3)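 Macro-dilution broth series of 12 tubes, each holding 1 ml Mueller–Hinton broth. Tube one received 1 ml of 100 mg/ml test solution, then serial dilution down the series. Added 1 ml bacterial suspension matched to 0.5 McFarland (1.5 ×10⁸ cfu/ml). Incubated 37 °C for 24 h. MIC taken as the last tube without turbidity.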

Streptococcus agalactiae [11] = assay: Antibacterial activity against Streptococcus agalactiae RITCC 1913 after 24 hrs by macrodilution broth susceptibility assay; assay type: functional; details: RITCC 1913, 24 h; outline: as §3
Staphylococcus aureus [12] = assay: Antibacterial activity against Staphylococcus aureus RITCC 1885 after 24 hrs by macrodilution broth susceptibility assay; assay type: functional; details: RITCC 1885, 24 h; outline: as §3
Bacillus anthracis [13] = assay: Antibacterial activity against Bacillus anthracis RITCC 1036 after 24 hrs by macrodilution broth susceptibility assay; assay type: functional; details: RITCC 1036, 24 h
Klebsiella pneumoniae [14] = assay: Antibacterial activity against Klebsiella pneumoniae RITCC 1249 after 24 hrs by macrodilution broth susceptibility assay; assay type: functional; details: RITCC 1249, 24 h; outline: as §3
Pseudomonas aeruginosa [15] = assay: Antibacterial activity against Pseudomonas aeruginosa RITCC 1547 after 24 hrs by macrodilution broth susceptibility assay; assay type: functional; details: RITCC 1547, 24 h; outline: as §3

Molecule | inhibition zone (IZ) (Streptococcus pyogenes [1]) | inhibition zone (IZ) (Bacillus anthracis [2]) | inhibition zone (IZ) (Klebsiella pneumoniae [3]) | inhibition zone (IZ) (Streptococcus pyogenes [4]) | inhibition zone (IZ) (Streptococcus agalactiae [5]) | inhibition zone (IZ) (Staphylococcus aureus [6]) | inhibition zone (IZ) (Bacillus anthracis [7]) | inhibition zone (IZ) (Klebsiella pneumoniae [8]) | inhibition zone (IZ) (Pseudomonas aeruginosa [9]) | MIC (Streptococcus pyogenes [10]) | MIC (Streptococcus agalactiae [11]) | MIC (Staphylococcus aureus [12]) | MIC (Bacillus anthracis [13]) | MIC (Klebsiella pneumoniae [14]) | MIC (Pseudomonas aeruginosa [15])
GENTAMICIN | 20 mm | 32 mm | 20 mm | – | – | – | – | – | – | – | – | – | – | – | –
Oc1ccc(Br)cc1/C=N/CCSCCc1ccccn1 | – | – | – | 40 mm | 50 mm | 40 mm | 50 mm | 30 mm | 20 mm | 6250 µg/mL (≈ 17.1 mM) | 3.12 mg/mL (≈ 8.55 mM) | 6.25 mg/mL (≈ 17.1 mM) | 3.12 mg/mL (≈ 8.55 mM) | 12.5 mg/mL (≈ 34.2 mM) | 25 mg/mL (≈ 68.4 mM)
COc1ccc(O)c(/C=N/CCSCCc2ccccn2)c1 | – | – | – | 40 mm | 20 mm | 10 mm | 20 mm | 20 mm | 10 mm | 6250 µg/mL (≈ 19.8 mM) | 25 mg/mL (≈ 79 mM) | 50 mg/mL (≈ 158 mM) | 25 mg/mL (≈ 79 mM) | 25 mg/mL (≈ 79 mM) | 50 mg/mL (≈ 158 mM)
O=[N+]([O-])c1ccc(O)c(/C=N/CCSCCc2ccccn2)c1 | – | – | – | 40 mm | 30 mm | 20 mm | 20 mm | 20 mm | 20 mm | 6250 µg/mL (≈ 18.9 mM) | 12.5 mg/mL (≈ 37.7 mM) | 25 mg/mL (≈ 75.4 mM) | 25 mg/mL (≈ 75.4 mM) | 25 mg/mL (≈ 75.4 mM) | 25 mg/mL (≈ 75.4 mM)
